The target in test [1] is Epidermal growth factor receptor (Homo sapiens, UniProt P00533). Kind of test: Inhibition of EGFR (unknown origin). The essentials:
(§1)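 Biochemical (cell-free) assay within a panel of 24 protein kinases. Results reported as IC50 values. Procedure as described in earlier work.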

For test [2], the target named is Mitogen-activated protein kinase kinase kinase 8 (Homo sapiens, UniProt P41279). Kind of test: Inhibition of COT (unknown origin). The gist of the method: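 Biochemical (cell-free) assay using a panel of 24 protein kinases. The read-out was the IC50.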
Test [3] addresses Casein kinase II subunit alpha (Homo sapiens, UniProt P68400). The experiment in a line: Inhibition of CK2-alpha1 (unknown origin). The gist of the method:
as §1

Test [4] addresses Cyclin-dependent kinase 2/cyclin A (Homo sapiens, UniProt P24941). Kind of test: Inhibition of CDK2/cyclin-A (unknown origin). It counts as protein-complex assay. The gist of the method: as §1
Test [5] has as its target Serine/threonine-protein kinase B-raf (Homo sapiens, UniProt P15056, V600E). Kind of test: Inhibition of B-RAF V600E mutant (unknown origin). The gist of the method:
as §1

For test [6], the target named is T1, NUAK family SNF1-like kinase 1 (Homo sapiens, UniProt O60285).
T1 sequence (O60285 whole entry): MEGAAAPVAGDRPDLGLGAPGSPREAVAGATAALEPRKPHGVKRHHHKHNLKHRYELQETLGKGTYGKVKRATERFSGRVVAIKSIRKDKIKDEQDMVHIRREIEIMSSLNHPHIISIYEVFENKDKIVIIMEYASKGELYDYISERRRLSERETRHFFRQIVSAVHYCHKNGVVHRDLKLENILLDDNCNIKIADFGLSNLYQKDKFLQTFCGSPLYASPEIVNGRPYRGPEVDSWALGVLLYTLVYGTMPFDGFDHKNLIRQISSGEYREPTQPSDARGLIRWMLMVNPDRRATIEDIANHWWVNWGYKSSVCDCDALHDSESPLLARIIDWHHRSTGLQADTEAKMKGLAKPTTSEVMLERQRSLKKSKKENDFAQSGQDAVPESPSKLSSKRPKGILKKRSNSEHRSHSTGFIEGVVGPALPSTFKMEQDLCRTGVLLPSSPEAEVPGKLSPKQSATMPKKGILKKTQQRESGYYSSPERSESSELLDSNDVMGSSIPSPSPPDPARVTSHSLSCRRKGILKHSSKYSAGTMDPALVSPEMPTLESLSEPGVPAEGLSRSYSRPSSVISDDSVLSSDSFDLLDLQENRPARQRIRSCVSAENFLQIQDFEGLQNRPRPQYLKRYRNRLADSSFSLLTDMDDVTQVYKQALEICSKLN
The experiment in a line: Inhibition of ARK5 (unknown origin). The essentials:
as §1

The target in test [7] is RAC-alpha serine/threonine-protein kinase (Homo sapiens, UniProt P31749). Kind of test: Inhibition of AKT1 (unknown origin). The essentials: as §1
For the next test, the system named is L5178Y. Kind of test: Cytotoxicity against mouse L5178Y cells assessed as inhibition of cell proliferation by MTT assay. It counts as functional, cell-based.
The target in test [8] is Serine/threonine-protein kinase PLK1 (Homo sapiens, UniProt P53350). Kind of test: Inhibition of PLK1 (unknown origin). The gist of the method:
as §1

Another test deals with Ephrin type-B receptor 4 (Homo sapiens, UniProt P54760). The experiment in a line: Inhibition of EPHB4 (unknown origin). The gist of the method: as §1
In test [9] the target is Platelet-derived growth factor receptor beta (Homo sapiens, UniProt P09619). Kind of test: Inhibition of PDGFR-beta (unknown origin).

Drawing on ChEMBL document CHEMBL2331160, “Trimeric hemibastadin congener from the marine sponge Ianthella basta” (J Nat Prod, 2013), this text covers IC50 and inhibition for three compounds.

The source made the active and inactive calls. No cut-off for these calls is given here.

Mitogen-activated protein kinase kinase kinase 8, sequence (P41279 whole entry): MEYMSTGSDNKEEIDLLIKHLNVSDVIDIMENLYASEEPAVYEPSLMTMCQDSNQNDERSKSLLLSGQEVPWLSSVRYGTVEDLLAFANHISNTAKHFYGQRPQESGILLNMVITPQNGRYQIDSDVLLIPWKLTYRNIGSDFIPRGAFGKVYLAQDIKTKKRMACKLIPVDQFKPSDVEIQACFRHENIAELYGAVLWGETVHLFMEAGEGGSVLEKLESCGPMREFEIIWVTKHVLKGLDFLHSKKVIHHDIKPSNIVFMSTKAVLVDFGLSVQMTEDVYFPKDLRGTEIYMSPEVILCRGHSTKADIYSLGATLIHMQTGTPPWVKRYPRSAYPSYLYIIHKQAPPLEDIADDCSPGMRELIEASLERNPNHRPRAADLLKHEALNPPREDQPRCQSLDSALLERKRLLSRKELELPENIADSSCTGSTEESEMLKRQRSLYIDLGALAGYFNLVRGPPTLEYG
Serine/threonine-protein kinase B-raf, sequence (P15056 2-766 V600E limits assumed): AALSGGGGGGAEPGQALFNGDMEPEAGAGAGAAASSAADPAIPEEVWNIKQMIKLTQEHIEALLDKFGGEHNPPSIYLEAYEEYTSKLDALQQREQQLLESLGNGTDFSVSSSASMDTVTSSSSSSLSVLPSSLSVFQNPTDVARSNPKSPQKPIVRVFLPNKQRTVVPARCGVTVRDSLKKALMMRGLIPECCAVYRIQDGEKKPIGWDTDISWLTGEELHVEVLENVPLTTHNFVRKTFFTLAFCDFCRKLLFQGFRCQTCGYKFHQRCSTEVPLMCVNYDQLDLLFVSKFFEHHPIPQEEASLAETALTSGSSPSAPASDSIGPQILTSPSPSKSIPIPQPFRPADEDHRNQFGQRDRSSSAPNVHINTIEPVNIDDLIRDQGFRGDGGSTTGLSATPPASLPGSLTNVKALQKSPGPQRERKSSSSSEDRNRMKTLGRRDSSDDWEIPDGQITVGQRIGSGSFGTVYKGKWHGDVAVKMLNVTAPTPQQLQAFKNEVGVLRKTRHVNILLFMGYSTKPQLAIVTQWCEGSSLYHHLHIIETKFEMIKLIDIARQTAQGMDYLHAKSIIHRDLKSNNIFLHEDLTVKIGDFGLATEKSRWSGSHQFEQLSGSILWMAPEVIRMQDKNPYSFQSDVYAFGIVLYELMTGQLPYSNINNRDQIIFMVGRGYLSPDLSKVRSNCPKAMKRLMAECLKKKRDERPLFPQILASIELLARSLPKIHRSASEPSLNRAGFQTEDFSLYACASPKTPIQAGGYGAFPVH
Epidermal growth factor receptor, sequence (P00533 whole entry): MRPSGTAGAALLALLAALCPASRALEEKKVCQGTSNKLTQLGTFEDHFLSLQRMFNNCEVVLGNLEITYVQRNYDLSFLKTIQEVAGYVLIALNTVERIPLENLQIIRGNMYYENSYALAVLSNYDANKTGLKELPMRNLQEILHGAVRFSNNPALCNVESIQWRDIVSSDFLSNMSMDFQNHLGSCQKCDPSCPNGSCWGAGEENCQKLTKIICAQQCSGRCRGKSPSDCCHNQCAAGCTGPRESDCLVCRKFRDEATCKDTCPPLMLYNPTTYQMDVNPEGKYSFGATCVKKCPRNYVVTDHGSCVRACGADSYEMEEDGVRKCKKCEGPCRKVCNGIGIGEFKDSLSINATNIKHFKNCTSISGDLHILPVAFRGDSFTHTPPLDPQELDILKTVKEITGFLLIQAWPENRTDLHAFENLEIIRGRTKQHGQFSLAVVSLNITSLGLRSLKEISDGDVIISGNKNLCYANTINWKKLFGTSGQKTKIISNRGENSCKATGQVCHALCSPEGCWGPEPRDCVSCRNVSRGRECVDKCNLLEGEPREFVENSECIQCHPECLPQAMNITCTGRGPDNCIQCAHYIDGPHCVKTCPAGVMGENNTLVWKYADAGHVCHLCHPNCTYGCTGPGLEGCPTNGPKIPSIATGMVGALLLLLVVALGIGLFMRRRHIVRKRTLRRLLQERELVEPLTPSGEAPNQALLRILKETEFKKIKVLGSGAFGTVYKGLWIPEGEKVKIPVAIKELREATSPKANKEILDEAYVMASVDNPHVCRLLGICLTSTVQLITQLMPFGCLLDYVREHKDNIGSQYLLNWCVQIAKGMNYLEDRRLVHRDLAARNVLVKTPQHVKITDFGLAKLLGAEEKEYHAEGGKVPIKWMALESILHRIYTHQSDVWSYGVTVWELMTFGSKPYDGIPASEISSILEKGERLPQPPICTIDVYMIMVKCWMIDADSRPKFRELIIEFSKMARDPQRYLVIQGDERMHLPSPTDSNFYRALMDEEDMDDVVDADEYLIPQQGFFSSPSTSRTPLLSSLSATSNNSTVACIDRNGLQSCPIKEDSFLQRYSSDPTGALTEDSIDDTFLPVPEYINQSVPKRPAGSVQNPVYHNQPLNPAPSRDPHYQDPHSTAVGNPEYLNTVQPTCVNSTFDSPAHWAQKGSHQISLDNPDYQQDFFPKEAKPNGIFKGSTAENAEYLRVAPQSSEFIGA
Ephrin type-B receptor 4, sequence (P54760 whole entry): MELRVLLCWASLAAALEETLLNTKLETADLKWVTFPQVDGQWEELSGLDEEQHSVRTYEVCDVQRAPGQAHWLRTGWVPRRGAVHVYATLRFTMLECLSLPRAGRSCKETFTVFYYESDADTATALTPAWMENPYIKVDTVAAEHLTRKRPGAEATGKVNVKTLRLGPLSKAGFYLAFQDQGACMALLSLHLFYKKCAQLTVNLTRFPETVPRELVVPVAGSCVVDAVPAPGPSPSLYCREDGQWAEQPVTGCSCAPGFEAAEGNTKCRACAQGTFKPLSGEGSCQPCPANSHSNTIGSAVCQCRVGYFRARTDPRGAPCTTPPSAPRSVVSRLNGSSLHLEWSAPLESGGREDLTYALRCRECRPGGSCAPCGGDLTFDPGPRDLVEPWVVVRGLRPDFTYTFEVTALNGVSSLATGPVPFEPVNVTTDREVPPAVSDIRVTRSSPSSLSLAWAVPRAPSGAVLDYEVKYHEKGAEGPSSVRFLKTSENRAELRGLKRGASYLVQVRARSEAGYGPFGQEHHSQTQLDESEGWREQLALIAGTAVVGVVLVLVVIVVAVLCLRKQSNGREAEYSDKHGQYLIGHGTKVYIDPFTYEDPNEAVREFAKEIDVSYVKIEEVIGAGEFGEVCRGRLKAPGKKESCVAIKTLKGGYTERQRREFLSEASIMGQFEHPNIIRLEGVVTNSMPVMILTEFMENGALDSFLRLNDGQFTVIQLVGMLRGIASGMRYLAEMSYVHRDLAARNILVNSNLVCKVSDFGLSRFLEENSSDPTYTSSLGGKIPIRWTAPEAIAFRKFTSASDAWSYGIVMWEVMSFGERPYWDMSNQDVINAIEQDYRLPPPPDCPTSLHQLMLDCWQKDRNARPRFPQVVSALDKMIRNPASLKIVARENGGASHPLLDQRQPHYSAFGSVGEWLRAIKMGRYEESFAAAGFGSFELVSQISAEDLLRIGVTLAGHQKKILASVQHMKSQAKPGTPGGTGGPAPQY
Serine/threonine-protein kinase PLK1, sequence (P53350 whole entry): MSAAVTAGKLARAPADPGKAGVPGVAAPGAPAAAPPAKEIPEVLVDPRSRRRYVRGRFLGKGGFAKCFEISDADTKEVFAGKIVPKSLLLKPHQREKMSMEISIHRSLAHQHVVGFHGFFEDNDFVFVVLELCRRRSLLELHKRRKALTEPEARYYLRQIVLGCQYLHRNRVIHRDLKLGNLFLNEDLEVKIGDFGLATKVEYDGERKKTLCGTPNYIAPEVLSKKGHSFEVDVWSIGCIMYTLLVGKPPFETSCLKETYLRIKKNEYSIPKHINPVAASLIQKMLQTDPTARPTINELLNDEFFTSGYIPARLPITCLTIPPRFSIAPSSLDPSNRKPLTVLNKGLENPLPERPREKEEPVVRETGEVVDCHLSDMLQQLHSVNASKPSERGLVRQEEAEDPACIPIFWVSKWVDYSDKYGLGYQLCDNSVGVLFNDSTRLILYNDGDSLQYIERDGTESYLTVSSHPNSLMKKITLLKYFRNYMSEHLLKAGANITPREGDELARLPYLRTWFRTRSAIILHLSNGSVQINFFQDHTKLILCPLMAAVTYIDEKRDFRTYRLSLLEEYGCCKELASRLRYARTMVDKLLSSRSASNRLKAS
RAC-alpha serine/threonine-protein kinase, sequence (P31749 whole entry): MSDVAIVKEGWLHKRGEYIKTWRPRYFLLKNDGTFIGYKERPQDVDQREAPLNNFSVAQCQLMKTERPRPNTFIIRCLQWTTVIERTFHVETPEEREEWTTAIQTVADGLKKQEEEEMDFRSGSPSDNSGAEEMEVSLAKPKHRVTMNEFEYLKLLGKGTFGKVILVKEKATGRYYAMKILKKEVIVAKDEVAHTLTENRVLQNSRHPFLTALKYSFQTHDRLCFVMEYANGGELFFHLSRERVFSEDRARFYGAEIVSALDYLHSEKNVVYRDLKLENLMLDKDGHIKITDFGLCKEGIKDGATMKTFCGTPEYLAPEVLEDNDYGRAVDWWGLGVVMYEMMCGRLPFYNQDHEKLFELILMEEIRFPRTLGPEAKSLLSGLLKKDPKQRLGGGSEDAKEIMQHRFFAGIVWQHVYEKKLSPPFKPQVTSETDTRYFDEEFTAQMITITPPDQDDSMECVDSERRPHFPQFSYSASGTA
Casein kinase II subunit alpha, sequence (P68400 whole entry): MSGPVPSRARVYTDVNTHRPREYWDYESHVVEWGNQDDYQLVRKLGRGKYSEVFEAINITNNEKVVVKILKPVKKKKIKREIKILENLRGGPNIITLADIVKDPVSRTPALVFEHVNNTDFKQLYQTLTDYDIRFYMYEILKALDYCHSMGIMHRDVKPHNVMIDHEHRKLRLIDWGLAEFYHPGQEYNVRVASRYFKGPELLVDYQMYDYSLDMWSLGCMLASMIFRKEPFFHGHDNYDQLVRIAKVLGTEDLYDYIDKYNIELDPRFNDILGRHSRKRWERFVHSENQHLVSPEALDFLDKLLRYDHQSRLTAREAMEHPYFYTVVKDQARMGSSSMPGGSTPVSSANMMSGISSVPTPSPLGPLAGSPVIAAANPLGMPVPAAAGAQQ

Regarding `O=C(NCCc1ccc(O)c(Br)c1)/C(Cc1cc(Br)c(O)c(-c2cc(C/C(=N/O)C(=O)NCCc3ccc(O)c(Br)c3)cc(Br)c2O)c1)=N\O` [BASTADIN 3], the IC50 in test [1] came out at 1.3 µM; in test [2], 1.6 µM; in [3] it was 4.1 µM; in test [4], 1.6 µM; in test [5], 2.7 µM; in test [6] it was 1.8 µM. The IC50 in [7] came out at 1.9 µM; in test [8] it was 3.9 µM. The inhibition result with L5178Y was “inactive”.
As to `O=C1N/C=C/c2ccc(c(Br)c2)Oc2cc(cc(Br)c2O)CCNC(=O)/C(=N/O)Cc2ccc(c(Br)c2)Oc2cc(cc(Br)c2O)C/C1=N\O` [BASTADIN 7], the IC50 against Ephrin type-B receptor 4 is 7.7 µM; in [1], 1.5 µM; in test [2] it was 3.3 µM; in test [5], 4.4 µM; in test [6], 3.2 µM; in the test with L5178Y, 5.3 µM. Moreover, in [9], the IC50 came to 10.2 µM.
For the compound `O=C(NCCc1ccc(O)c(Br)c1)/C(Cc1cc(Br)c(O)c(Oc2ccc(CCNC(=O)/C(Cc3cc(Br)c(O)c(-c4cc(C/C(=N\O)C(=O)NCCc5ccc(O)c(Br)c5)cc(Br)c4O)c3)=N/O)cc2Br)c1)=N/O` [SESQUIBASTADIN 1], the IC50 was determined as 3.4 µM on Ephrin type-B receptor 4; 0.6 µM in [1]; 1.3 µM in [2]; 6.5 µM in [4]; 1.7 µM in test [5]; 1.7 µM in test [6]. Further, the IC50 came out at 6.4 µM in test [8] and 4 µM in test [9]. For the same compound, in the test on L5178Y, the inhibition entry is “inactive”.
